The values that follow come from ChEMBL document CHEMBL1177679, “Design and synthesis of novel benzimidazole derivatives as inhibitors of hepatitis B virus” (Bioorg Med Chem, 2010).

pIC50: −log10 of the molar value.

Data set [1] is described as follows: Selectivity index, ratio of CC50 for human HepG2(2.2.15) cells to IC50 for Hepatitis B virus. Type of data set: functional. The method in brief: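 SI calculated as CC50 (MTT, HepG2.2.15, 8 days) divided by IC50 for inhibition of cytoplasmic HBV-DNA synthesis (fluorescent PCR) in the same cells.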
For a further data set, the system named is Hepatitis B virus. As to the kind of experiment: Antiviral activity against Hepatitis B virus infected in human HepG2(2.2.15) cells assessed as inhibition of viral cytoplasmic DNA synthesis after 8 days by RT-PCR analysis. Type of data set: functional, organism-based. To be noted: HepG2 2.2.15, 192 h.
Data set [2] in a line: Cytotoxicity against human HepG2(2.2.15) cells after 8 days by MTT assay. The class given is cell-based. The essentials: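 HepG2.2.15 cells in triplicate, exposed 8 days to various doses; media-only controls. MTT (5 g/L) added 4 h before end, cells lysed with 10% SDS/50% DMF pH 7.2, OD read at 570 nm 6 h later.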
In general terms: Tetrazolium assays rely on reduction of a dye to a coloured formazan, in cell work by metabolically active cells.

As usually defined, the pIC50 is the negative decadic logarithm of the IC50, by convention in mol/L. By CC50 is commonly meant the concentration giving 50% cytotoxicity. A low value points to harm at low concentration. Consider `Nc1ccn([C@@H]2CS[C@H](CO)O2)c(=O)n1` [LAMIVUDINE], for which the “Selectivity Index” value in data set [1] came out at 31.3. In the data set on Hepatitis B virus, the pIC50 was 6.80. It took 5 µM to reach half-maximal cytotoxicity in data set [2] (CC50 at 192 h).
